b-catenin transl – alters nuclear translocation of beta-catenin in HeLa cells; immunofluorescence imaging; nuclear translocation activity, % at 5 µM; actives 0.3% (n = 190,000); AID 1665;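 active means nuclear translocation activity above 50% at 5 µM, with a well cell count of 50 or more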;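 further: per-cell ratio of nuclear to cytoplasmic median beta-catenin stain intensity; plate controls were DMSO negative control for no effect and GSK-3 inhibitor IX positive control for full effect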
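Signal – beta-catenin immunofluorescence imaging with DAPI · Test system – human HeLa cell line · Dosing – 5 µM primary single dose, 0.1% DMSO, 0.02–20 µM confirmation series · Measure – % activation, nuclear-to-cytoplasmic median beta-catenin signal ratio per cell · Incubation – 24 h compound exposure at 37°C, 5% CO2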
Autophagy HCS – alters autophagy in cells. calls only at 10 µM (by protocol). MEF GFP-LC3 puncta imaging; test concentration mostly 10 µM. actives 0.98% (n = 190,000);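 active means percentage of spot-positive cells more than 3 SD above its plate mean, without a fluorescence outlier flag or 80% toxicity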;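 further: spot-positive cell cutoff set from DMSO-treated cells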
Dynein cargo inh – dynein cargo transport inhibition; 3617.4 mouse cells, GR-EGFP nuclear translocation imaging; test concentration mostly 20 µM; stimulated with dexamethasone, 1 µM; stronger effect = lower value; z-score, hits read low; actives 0.47% (n = 220,000);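 active means plate z-score of nuclear minus cytoplasmic receptor signal below a set negative limit, without overly bright fluorescence or cell loss, cut at about -3.5 in these data, passing the limit was not always enough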;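 further: z-score of nuclear minus cytoplasmic ring GR-EGFP intensity difference per well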
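Also added: dexamethasone, 1.0 µM final. Medium: tet-free, stripped-serum medium. Detection: fixed, Hoechst-stained cells imaged at 10x for EGFP. Read-out: nuclear-to-cytoplasmic GR-EGFP distribution per well. Times: induction 48 h, compound 1 h, agonist 30 min.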
CHOP inh – CHOP inhibition in unfolded protein response; CHO-K1 CHOP-promoter luciferase, tunicamycin-induced, 15-18 h; inhibition, % at 10 µM; actives 3.8% (n = 220,000);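 active means compounds that reduced the stress-induced luciferase reporter signal by more than about 70% of percent inhibition, limit read from the data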;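 further: 0% = tunicamycin plus vehicle and 100% = wells without tunicamycin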
L major viab – reduces viability of Leishmania major promastigotes; resazurin fluorescence viability; inhibition, % at 10 µM; actives 9% (n = 200,000); in the data active means inhibition above about 50%;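 further: promastigotes grown with compound for 44 hours at 28 °C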
MT stabilizer – stabilizes microtubules in HeLa cells; HeLa tubulin immunostaining HCS, 24 h; share of cells brighter than vehicle mean+2SD; actives 0.83% (n = 200,000); % tubulin-high responders, % at 10 µM; AID 2205;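 active means plate Z-score above 3 for both tubulin-high and condensed-nucleus cell shares, with cell loss under 80%, at 10 µM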;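 further: anti alpha tubulin signal scored within the nucleus-defined area of each cell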
Numbers without * were called inactive; i = inactive; x = not tested or not shown. Shown are actives, neighbours in structure and some others; about 12% of the full set was active somewhere.

SMILES	b-catenin transl	Autophagy HCS	Dynein cargo inh	CHOP inh	L major viab	MT stabilizer
C=CCn1c(=O)c2ccc(C(=O)NCc3ccccc3)cc2n(Cc2ccccc2Cl)c1=O	-4.4	i	-1.08	28.3	56.0*	2.0
O=C(NC1CCCCC1)C(c1ccc(O)c(O)c1)N(C(=O)Cn1nnc2ccccc21)c1cccc(O)c1 (centres undefined)	2.4	i	-0.708	-9.7	-4.4	0.8
O=C(Nc1ccc(S(=O)(=O)N2CCOCC2)cc1)c1cc(-c2cc(Cl)ccc2O)n[nH]1	10.8	x	0.423	2.4	x	x
O=C(N/N=C/c1ccccc1)c1ccc(OCc2ccccc2)cc1	0.3	i	-0.782	-13.4	-1.1	3.8
COc1ccc(C(=O)NNC(=O)C2CCCN(C3CC(=O)N(c4ccccc4)C3=O)C2)cc1 (centres undefined)	-0.4	x	-0.242	-6.8	x	x
CC1CC(C)CN(C(=S)Nc2ccc3nc4n(c(=O)c3c2)CCCCC4)C1 (centres undefined)	x	i	0.286	0.7	85.2*	3.5
CCOCCn1c(SCCc2ccccc2)nc2c1c(=O)[nH]c(=O)n2C	-2.2	i	1.77	30.8	26.6	1.3
O=C(CN1C(=O)COc2ccccc21)N(Cc1cccnc1)Cc1ccccc1F	-0.4	i	-0.448	25.3	96.4*	2.6
CC1CN(CC(=O)NN=C(c2ccccc2)c2ccccc2)CC(C)O1 (centres undefined)	-0.1	i	0.218	6.8	1.1	1.8
Cc1ccccc1-n1c(SCC(=O)Nc2ccccc2)nc2nc3c(cc2c1=O)CCCC3	7.9	i	2.09	6.7	97.8*	1.5
CC(=O)Nc1ccc(S(=O)(=O)Nc2c(C)nn(-c3ccccc3)c2C)cc1	-3.7	i	0.603	8.8	-4.9	3.5
COc1ccc(Nc2nnc(SCc3cn4c(C)cccc4n3)s2)cc1	10.3	i	0.499	2.5	-1.8	19.2*
CCOCc1c(C(=O)OCC(=O)/C(C#N)=C(\C)N)oc2ccccc12	-0.2	i	-0.714	23.7	2.5	3.6
CCN(CC)S(=O)(=O)c1cccc(C(=O)N/N=C/c2ccc([N+](=O)[O-])o2)c1	-0.4	i	-1.52	-37.0	99.8*	3.2
CC(CCc1ccccc1)NC(=O)CN1C(=O)NC2(CCCCC2)C1=O (centres undefined)	-2.4	i	1.05	4.6	7.7	4.4
CCN(CC)c1ccc(S(=O)(=O)Nc2cc(Cl)ccc2Cl)cc1NC(=S)NC(=O)C1CCCC1	x	i	0.139	49.8	56.2*	5.0
OCCC1CN(C2CCN(c3ccccc3F)CC2)CCN1Cc1ccccc1 (centres undefined)	1.9	i	-0.879	30.0	80.3*	6.5
Cc1ccc([N+](=O)[O-])c(OCCCN2CCCCCC2)c1	-3.4	i	0.659	14.5	98.5*	3.3
O=C(c1cc2c(s1)-c1ccccc1OC2)N1CCN(c2ccccc2)CC1	x	i	-1.6	83.0*	-3.0	2.2
NS(=O)(=O)c1cccc(NC(=O)COC(=O)Cc2ccc(Cl)cc2)c1	-0.9	i	0.274	4.4	-3.0	2.8
NC(=O)CNC(=O)[C@@H]1CC2(CC(c3ccc(Cl)cc3)=NO2)CN1C(=O)c1ccc(Br)cc1 (some centres undefined)	-0.5	i	1.02	19.6	-4.5	3.1
CC(=O)Oc1ccc(C2C3=C(CC(C)(C)CC3=O)Nc3cc4c(cc32)OCCO4)cc1 (centres undefined)	0.3	i	0.505	6.4	4.1	4.0
CCOc1ccc(C(=O)C(CN2CCOCC2)c2ccccc2)cc1 (centres undefined)	2.9	i	-1.1	-67.8	98.9*	9.6
CCN(CC)CCCNC(=O)c1cc2nc3c(c(C(F)(F)F)n2n1)CCc1ccccc1-3	0.7	i	0.473	20.5	96.4*	2.8
CCOc1ccccc1OCC(=O)NCc1ccco1	x	i	-1.3	76.8*	-9.4	2.7
CC(CN1CCN(Cc2ccccc2)CC1)OC(=O)c1ccco1 (centres undefined)	-0.1	x	0.448	14.8	x	x
O=C1c2ccccc2C(O)N1Cc1cccs1 (centres undefined)	0.1	i	1.95	17.1	-0.7	2.5
COC(CNC(=O)c1cccc(-n2c(=S)[nH]c3cc(Cl)ccc3c2=O)c1)OC	-3.7	i	-0.255	10.9	-7.5	3.9

Assay outcomes deposited in PubChem by several laboratories.
